Screens deposited in PubChem BioAssay by Broad Institute.
GASC1 inh: inhibitors of GASC-1 (KDM4C) histone demethylase, primary screen, biochemical, single concentration HTS | inhibition, % at 12.5 µM | 96,000 compounds, 0.15% hits | GST-KDM4C 2-372, H3K9me3 peptide, LANCE TR-FRET | AID 720574, 2013;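 active = mean replicate inhibition above about 25%, with at least 55% of replicates also reaching it, limit read from the data, passing the limit was not always enough; inconclusive = only one of those two conditions met; inactive = neither condition met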
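reagent = H3K9me3 peptide substrate, Fe(II), 2-oxoglutarate | system = GST-tagged GASC-1 (JMJD2C) catalytic fragment, aa 2-372 | amount = enzyme final amount 10 nM | read-out = Fall in 671/618 emission ratio as inhibition | medium = HEPES buffer, pH 7.5, plus ascorbate | schedule = 30 min reaction, 60 min detection, RT | measured by = LANCE TR-FRET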
IDH1 R132H inh: inhibitors of IDH1 R132H reductase, primary screen, biochemical, plate reader, single point. diaphorase/resazurin fluorescence, 60 min. inhibition, % at 10 µM. 70,000 compounds, 0.18% hits. AID 624101, 2012; in the data active = inhibition above about 34%; inconclusive = no clear call, values can overlap the other calls; inactive = below about 11%;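 note: 0% = DMSO and 100% = no enzyme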
Target sequence (O75874 whole entry R132H): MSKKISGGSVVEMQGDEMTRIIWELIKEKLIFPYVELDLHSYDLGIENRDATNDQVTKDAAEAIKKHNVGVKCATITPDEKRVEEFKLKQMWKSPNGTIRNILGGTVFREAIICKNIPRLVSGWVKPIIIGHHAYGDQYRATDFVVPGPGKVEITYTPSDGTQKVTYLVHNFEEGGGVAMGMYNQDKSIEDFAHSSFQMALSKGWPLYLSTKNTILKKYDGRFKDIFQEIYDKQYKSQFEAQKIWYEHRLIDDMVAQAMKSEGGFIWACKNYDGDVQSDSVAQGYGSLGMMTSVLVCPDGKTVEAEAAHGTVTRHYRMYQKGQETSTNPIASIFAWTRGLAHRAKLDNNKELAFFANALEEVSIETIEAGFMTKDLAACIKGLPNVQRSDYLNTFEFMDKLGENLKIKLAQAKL
T cruzi growth-1: T. cruzi intracellular proliferation inhibitors, primary screen, cell-based, beta-gal Tulahuen parasites, NIH3T3 host, luminescence | T. cruzi beta-gal in NIH3T3, GalScreen luminescence, 90 h | inhibition, % at 8.34 µM | 77,000 compounds, 5.9% hits;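 active = mean inhibition above about 93%, with at least 55% of replicates each passing it, limit read from the data, passing the limit was not always enough; inconclusive = only one of those two conditions holds; inactive = neither condition holds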
T cruzi growth-2: T. cruzi intracellular proliferation inhibitors, confirmation, cell-based, NIH3T3 host, beta-gal parasite, luminescence, cherry-pick; shares compounds with T cruzi growth-1; T. cruzi beta-gal in NIH3T3, GalScreen luminescence, 90 h; inhibition, % at 8.35 µM; 5,600 compounds, 72% hits;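 active = mean replicate inhibition above about 95% and at least 55% of replicates individually reaching it, limit read from the data; inconclusive = only one of the two criteria is met; inactive = neither criterion is met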
T cruzi growth-3: inhibitors of intracellular T. cruzi replication, confirmation, NIH3T3 host cells, beta-gal parasites, cherry-pick, set 2; shares compounds with T cruzi growth-1; 5,600 compounds, 21% hits; inhibition, % at 2.09 µM; AID 651740, 2012; T. cruzi beta-gal in NIH3T3, GalScreen luminescence, 90 h;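 active = mean inhibition above about 95%, with at least 55% of replicates also reaching it, limit read from the data; inconclusive = meets just one of the two conditions; inactive = meets neither condition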;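 note: plate controls were neutral control median for no effect and positive control median for full effect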
3T3 cytotox: cytotoxicity in mouse NIH/3T3 fibroblasts, confirmation, cytotoxicity control for T. cruzi proliferation inhibitor project, cell-based, cherry-pick, single point. 5,600 compounds, 14% hits. cytotoxicity (signal decrease), % at 8.35 µM. NIH/3T3 viability, CellTiter-Glo ATP luminescence, 90 h. shares compounds with T cruzi growth-1;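 active = mean signal decrease across replicates above about 35% based on untreated-well scatter, with enough replicates individually passing, limit read from the data; inconclusive = no rule stated though some were filed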;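 note: 0% = median of neutral control wells and 100% = median of positive control wells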
3T3 cytotox 2: NIH/3T3 fibroblast cytotoxicity, confirmation, cytotoxicity control, cell-based, cherry-pick, single point, set 2. AID 651744, 2012. NIH/3T3 viability, CellTiter-Glo ATP luminescence, 90 h. 5,600 compounds, 56% hits. shares compounds with T cruzi growth-1. inhibition, % at 24.9 µM;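 active = mean loss of cell viability signal at or above a set limit, and enough replicates individually reaching it; inconclusive = meets only the mean limit or only the replicate share; inactive = meets neither condition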;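 note: 0% = median of neutral control wells and 100% = median of positive control wells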
Active calls of the source: *. Only a selection was taken, and hits are over-represented in it overall.

Screening O=C(C[C@H]1CC[C@@H]2[C@H](COC[C@@H](O)CN2Cc2cccc(Cl)c2)O1)NCC1CCCCC1 returned GASC1 inh 0, T cruzi growth-1 111*, T cruzi growth-2 51, T cruzi growth-3 -22, 3T3 cytotox 5 and 3T3 cytotox 2 -6.
`COc1ccc(S(=O)(=O)N(C)C[C@@H]2OCCCC[C@@H](C)Oc3ccc(N(C)C)cc3C(=O)N([C@H](C)CO)C[C@H]2C)cc1` gave GASC1 inh 13, IDH1 R132H inh -1 and T cruzi growth-1 76.
`C[C@H]1CN([C@@H](C)CO)C(=O)Cc2cc(NC(=O)Cc3cn(C)c4ccccc34)ccc2O[C@H]1CN(C)Cc1ccc(Cl)c(Cl)c1` gave GASC1 inh -2, IDH1 R132H inh -23, T cruzi growth-1 100*, T cruzi growth-2 107*, T cruzi growth-3 57, 3T3 cytotox -7 and 3T3 cytotox 2 -3.
For C[C@@H]1CN([C@H](C)CO)C(=O)c2cc(NC(=O)Cc3ccccc3)ccc2O[C@H]1CN(C)Cc1ccc(-c2ccccc2)cc1 the results were GASC1 inh 2, IDH1 R132H inh 3 and T cruzi growth-1 91.
Screening C[C@H]1CN([C@@H](C)CO)C(=O)c2cccc(NC(=O)Nc3ccc(F)cc3)c2O[C@@H]1CN(C)C(=O)NC1CCCCC1 returned GASC1 inh -1, IDH1 R132H inh 2 and T cruzi growth-1 -1.
`C[C@H]1CN([C@@H](C)CO)C(=O)c2cc(NC(=O)Nc3ccc(C(F)(F)F)cc3)ccc2O[C@H]1CN(C)S(=O)(=O)c1cccs1` gave GASC1 inh 0, IDH1 R132H inh 1, T cruzi growth-1 123*, T cruzi growth-2 103*, T cruzi growth-3 57, 3T3 cytotox 5 and 3T3 cytotox 2 85*.
Screening Cc1cc(C(=O)Nc2cccc3c2O[C@H](CN(C)Cc2ccc(C(=O)O)cc2)[C@H](C)CN([C@@H](C)CO)C3=O)n(C)n1 returned GASC1 inh -1.
For CCc1cnc(N2[C@@H](C#N)[C@@H](c3ccc(C#CCC4CCCC4)cc3)[C@@H]2CO)s1 the results were GASC1 inh -1, T cruzi growth-1 97*, T cruzi growth-2 99*, T cruzi growth-3 111*, 3T3 cytotox -6 and 3T3 cytotox 2 104*.
COCC(=O)N1[C@H](C#N)[C@@H](c2ccccc2C2=CCCCC2)[C@H]1CO was read as GASC1 inh 1.
`COc1ccccc1C#Cc1ccc2c(c1)O[C@H](CN(C)Cc1cncnc1)[C@H](C)CN([C@@H](C)CO)S2(=O)=O` gave GASC1 inh -1 and T cruzi growth-1 94.
Screening O=C(C[C@@H]1CC[C@H]2[C@@H](COC[C@@H](O)CN2Cc2ccc3c(c2)OCO3)O1)Nc1ccc(-c2ccccc2)cc1 returned GASC1 inh 2, T cruzi growth-1 103*, T cruzi growth-2 95*, T cruzi growth-3 103*, 3T3 cytotox -14 and 3T3 cytotox 2 94*.
O=C(CSc1ncccn1)Nc1ccc(I)cc1 was read as IDH1 R132H inh 0.
For O=C(CN1CCOCC1)N1CCCCN2[C@H](CO)[C@@H](c3ccc(C#Cc4ccccc4)cc3)[C@H]2C1 the results were GASC1 inh 0 and T cruzi growth-1 65.
